Data: ChEMBL document CHEMBL1649298, “Correlation between vancomycin MIC values and those of other agents against gram-positive bacteria among patients with bloodstream infections caused by methicillin-resistant Staphylococcus aureus” (2009)
≈ marks a conversion by molar mass, not a printed value.

Legend:
Format in all cases: functional
Staphylococcus aureus [1] = assay: Antibacterial activity against methicillin-resistant Staphylococcus aureus isolated form patient blood measured after 18 to 24 hrs on day 1 isolation by Etest
Method in brief: (§1)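 MRSA bloodstream isolates came from 120 patients at a tertiary care hospital between January 2005 and May 2007. MICs were read by Etest. Each patient's isolates were grouped as day 1 (index) or post-day 1 (subsequent).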

Staphylococcus aureus [2] = assay: microbe, parasite or virus in culture
Staphylococcus aureus [3] = assay: Antibacterial activity against methicillin-resistant Staphylococcus aureus isolated form patient blood measured after 18 to 24 hrs on day 1 post isolation by Etest; method in brief: as §1

SMILES	MIC (Staphylococcus aureus [1])	MIC50 (Staphylococcus aureus [1])	MIC90 (Staphylococcus aureus [1])	MIC (Staphylococcus aureus [2])	MIC50 (Staphylococcus aureus [2])	MIC90 (Staphylococcus aureus [2])	MIC (Staphylococcus aureus [3])	MIC50 (Staphylococcus aureus [3])	MIC90 (Staphylococcus aureus [3])
CN(C)c1cc(NC(=O)CNC(C)(C)C)c(O)c2c1C[C@H]1C[C@H]3[C@H](N(C)C)C(O)=C(C(N)=O)C(=O)[C@@]3(O)C(O)=C1C2=O [TIGECYCLINE]	0.09 µg/mL (≈ 0.154 µM)	0.19 µg/mL (≈ 0.324 µM)	0.25 µg/mL (≈ 0.427 µM)	0.09 µg/mL (≈ 0.154 µM)	0.13 µg/mL (≈ 0.222 µM)	0.2 µg/mL (≈ 0.341 µM)	0.09 µg/mL (≈ 0.154 µM)	0.19 µg/mL (≈ 0.324 µM)	0.25 µg/mL (≈ 0.427 µM)
CC(=O)NC[C@H]1CN(c2ccc(N3CCOCC3)c(F)c2)C(=O)O1 [LINEZOLID]	0.38 µg/mL (≈ 1.13 µM)	0.75 µg/mL (≈ 2.22 µM)	1.5 µg/mL (≈ 4.45 µM)	0.75 µg/mL (≈ 2.22 µM)	0.75 µg/mL (≈ 2.22 µM)	1 µg/mL (≈ 2.96 µM)	0.38 µg/mL (≈ 1.13 µM)	1 µg/mL (≈ 2.96 µM)	1.5 µg/mL (≈ 4.45 µM)
CN[C@H](CC(C)C)C(=O)N[C@H]1C(=O)N[C@@H](CC(N)=O)C(=O)N[C@H]2C(=O)N[C@H]3C(=O)N[C@H](C(=O)N[C@H](C(=O)O)c4cc(O)cc(O)c4-c4cc3ccc4O)[C@H](O)c3ccc(c(Cl)c3)Oc3cc2cc(c3O[C@@H]2O[C@H](CO)[C@@H](O)[C@H](O)[C@H]2O[C@H]2C[C@](C)(N)[C@H](O)[C@H](C)O2)Oc2ccc(cc2Cl)[C@H]1O [VANCOMYCIN]	–	1.5 µg/mL (≈ 1.04 µM)	1.5 µg/mL (≈ 1.04 µM)	–	–	–	–	1.5 µg/mL (≈ 1.04 µM)	2 µg/mL (≈ 1.38 µM)
CCCCCCCCCC(=O)N[C@@H](Cc1c[nH]c2ccccc12)C(=O)N[C@H](CC(N)=O)C(=O)N[C@@H](CC(=O)O)C(=O)N[C@@H]1C(=O)NCC(=O)N[C@@H](CCCN)C(=O)N[C@@H](CC(=O)O)C(=O)N[C@H](C)C(=O)N[C@@H](CC(=O)O)C(=O)NCC(=O)N[C@H](CO)C(=O)N[C@@H]([C@H](C)CC(=O)O)C(=O)N[C@@H](CC(=O)c2ccccc2N)C(=O)O[C@@H]1C	0.13 µg/mL (≈ 0.0802 µM)	0.5 µg/mL (≈ 0.309 µM)	0.75 µg/mL (≈ 0.463 µM)	0.13 µg/mL (≈ 0.0802 µM)	0.38 µg/mL (≈ 0.234 µM)	0.75 µg/mL (≈ 0.463 µM)	0.19 µg/mL (≈ 0.117 µM)	0.5 µg/mL (≈ 0.309 µM)	1 µg/mL (≈ 0.617 µM)
